Source: PubChem BioAssay (Broad Institute)
A selection: hits, their analogues and other compounds. The true share with any hit is near 3.6%.
CSC inhib: blocks cancer stem cells; cancer stem cell-like cells viability, luminescence; 1.1% of 300,000 active; AID 2717; inhibition, % at 7.5 µM; in the data active means inhibition above about 75%; tested in HMLE shEcad cells
T cruzi repl: blocks replication of Trypanosoma cruzi. 1.4% of 300,000 active. inhibition, % (test concentration not listed). T. cruzi beta-gal in NIH3T3, luminescence, 90 h. AID 1885;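 active means mean inhibition across valid replicates above about 55%, limit read from the data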;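 further: signal also drops with host cell toxicity which is not excluded here; 0% = plate median of DMSO wells and 100% = zero luminescence signal; higher percent means less beta-gal luminescence so fewer parasites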
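System: Mouse NIH/3T3 fibroblasts infected with β-gal-expressing T. cruzi Tulahuen C4 | Quantity: NIH/3T3 cells, 5,000 per well | Reagent: 5000 reporter trypomastigotes per well | Dosing: Compound pinned at 50 nL/well, DMSO | Schedule: 3 h host attachment, then at least 90 h co-culture | Detection: GalScreen luminescence, 60 min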
HIF activator: HIF pathway transcriptional activation; U2OS HRE-luciferase reporter, luminescence; normalized: DMSO 0%, desferrioxamine 100%; activation, % at 7.5 µM (by protocol); 0.32% of 300,000 active; AID 1910;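 active means mean activation of at least 10% of the iron chelator positive control signal, with at least half of replicates also reaching 10%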
PfHsp90 yeast 2: reduces growth (ATP signal) of yeast expressing P. falciparum Hsp90; AID 504621; 0.32% of 310,000 active; S. cerevisiae expressing PfHsp90, BacTiter-Glo ATP, 48 h; yeast lacking PDR1 and PDR3 efflux regulators; inhibition, % at 9.4 µM;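 active means every replicate shows inhibition above about 80%, whatever the replicate mean, limit read from the data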;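 further: 0% = DMSO neutral controls and 100% = 20 µM radicicol positive controls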
SKKanGAS inh: inhibitors of SKKanGAS S. pyogenes growth in kanamycin (SK-promoter or general growth effect); inhibition, % at 7.5 µM; BacTiter-Glo, 6 h; 1.3% of 300,000 active;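 active means mean replicate score, as percent of positive control median, at least 50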;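 further: strain carries kanamycin resistance gene driven by streptokinase promoter and grows in 40 µg/ml kanamycin; loss of luminescence reflects streptokinase promoter inhibition or plain growth inhibition; 0% = median of DMSO wells and 100% = positive control at its reference dose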
Beta apoptosis: blocks beta cell apoptosis; INS-1E cytokine-induced death, ATP luminescence, 48 h; percent of positive-control rescue, neutral wells zero; protection from apoptosis, % (test concentration not listed); 0.8% of 300,000 active; AID 435005;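 active means Every replicate reaches about 75%, or at least half do and their mean reaches it too, limit read from the data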;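 further: 0% = cytokine-treated negative control wells and 100% = positive control rescue; higher means more ATP so stronger rescue from cytokine killing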
Starred values were filed as active, the others as inactive.

Results for O=C1CCN(Cc2ccccc2)C=C1c1cccc(O)c1 ?
CSC inhib: -5.4; PfHsp90 yeast 2: -36.0; Beta apoptosis: -1.6

Results for CC(C)[C@H](NC(=O)OCc1ccccc1)C(=O)OCc1cc(=O)oc2cc(O)ccc12 ?
CSC inhib: 1.5; T cruzi repl: -1.5; HIF activator: -0.1; PfHsp90 yeast 2: -77.9; SKKanGAS inh: 34.6

How did c1ccc(CCc2ccncc2)cc1 do in these assays?
CSC inhib: -7.1; T cruzi repl: 55.8*; HIF activator: 0.1; PfHsp90 yeast 2: -13.3; SKKanGAS inh: -4.2; Beta apoptosis: -6.1

What do the screens show for `O=C(N/N=C/c1cc([N+](=O)[O-])ccc1O)c1ccncc1`?
CSC inhib: -3.2; T cruzi repl: -1.9; HIF activator: 1.5; PfHsp90 yeast 2: -10.3; SKKanGAS inh: 92.1*; Beta apoptosis: -1.0

What do the screens show for `CC(C)(C)OC(=O)N/N=C/c1cc(N=Nc2ccccc2)ccc1O`?
CSC inhib: 19.2; T cruzi repl: -10.8; HIF activator: -1.4; PfHsp90 yeast 2: 20.1; SKKanGAS inh: 30.7; Beta apoptosis: -2.3

Results for Cc1cc(OC(C)C)nc(NCc2ccccc2)n1 ?
CSC inhib: 40.9; T cruzi repl: -1.9; HIF activator: 1.0; PfHsp90 yeast 2: 5.2; SKKanGAS inh: 1.5; Beta apoptosis: 4.0

What do the screens show for `C1=C[C@H]2CC[C@@H]1N(c1ccccc1)O2`?
PfHsp90 yeast 2: 10.5

What do the screens show for `O=C(c1ccc(Br)cc1)C(CN1CCOCC1)c1ccccc1` (stereo not drawn)?
CSC inhib: 68.3; T cruzi repl: 19.0; HIF activator: -5.9; PfHsp90 yeast 2: 98.3*; SKKanGAS inh: -21.0; Beta apoptosis: 4.8

What do the screens show for `Cc1cc(C)c(C)c(S(=O)(=O)N2CCN(c3ncnc4ccccc34)CC2)c1C`?
CSC inhib: 34.4; Beta apoptosis: 104.4*

What do the screens show for `Oc1ccc(NC(=S)N=Nc2c(O)[nH]c3ccc(Br)cc23)cc1`?
T cruzi repl: -47.7; HIF activator: -0.5; PfHsp90 yeast 2: -14.1; SKKanGAS inh: 31.3

What do the screens show for `Cc1ccc(C(=O)NC2CCCc3c2cnn3-c2ccc(F)cc2F)cn1` (stereo not drawn)?
CSC inhib: 4.7; T cruzi repl: 1.6; HIF activator: 1.2; PfHsp90 yeast 2: -8.9; SKKanGAS inh: -4.4; Beta apoptosis: 100.4*

How did CC(OC(=O)Cn1cnc2c1c(=O)n(C)c(=O)n2C)C(=O)Nc1ccc(Cl)cc1 (stereo not drawn) do in these assays?
CSC inhib: 3.3; T cruzi repl: -0.2; HIF activator: -10.0; PfHsp90 yeast 2: 18.7; SKKanGAS inh: -4.2; Beta apoptosis: -1.2

Results for O=C(COC(=O)c1cccc(C(F)(F)F)c1)NC(=O)NC1CCCC1 ?
CSC inhib: -9.2; PfHsp90 yeast 2: 15.3; Beta apoptosis: -5.3

Results for Cc1cc(NCc2ccccn2)n2ncc(-c3ccc(Cl)cc3)c2n1 ?
CSC inhib: 58.7; T cruzi repl: -3.4; HIF activator: 4.0; PfHsp90 yeast 2: -6.2; SKKanGAS inh: 82.2*; Beta apoptosis: 59.7

How did CCOc1ccccc1-c1cc(C(=O)N/N=C/c2cccnc2)c2ccccc2n1 do in these assays?
T cruzi repl: -16.1; HIF activator: 0.3; PfHsp90 yeast 2: 4.5; SKKanGAS inh: 7.2

How did Cc1ccc(Cl)c(OCC(=O)Nc2ccccc2N2CCCCC2)c1 do in these assays?
CSC inhib: -14.5; T cruzi repl: 30.8; HIF activator: 0.0; PfHsp90 yeast 2: -39.2; SKKanGAS inh: inconclusive

How did COC(=O)c1ccc(N=c2sc(C(=O)OC)cc(=O)n2C)cc1 do in these assays?
PfHsp90 yeast 2: -12.1

Results for O=C(CSc1nc2ccc(Cl)cc2[nH]1)Nc1ccc2[nH]c(=O)[nH]c2c1 ?
CSC inhib: -17.5; T cruzi repl: -13.6; HIF activator: 2.0; PfHsp90 yeast 2: -14.8; SKKanGAS inh: -14.6; Beta apoptosis: -0.2

Results for CCN1CCN(CC(=O)Nc2ccc(S(=O)(=O)N3C(C)CCCC3C)cc2)CC1 (stereo not drawn) ?
CSC inhib: -1.9; T cruzi repl: 57.9*; HIF activator: -0.1; PfHsp90 yeast 2: 0.7; SKKanGAS inh: -9.0; Beta apoptosis: -0.9

How did O=C1CCC(c2ccccc2)N1c1ccccc1 (stereo not drawn) do in these assays?
PfHsp90 yeast 2: -7.2

Results for O=C(C1CCN(C2CC(=O)N(c3cccc(Cl)c3)C2=O)CC1)N1CCCC1 (stereo not drawn) ?
CSC inhib: 2.9; PfHsp90 yeast 2: 105.7*; SKKanGAS inh: -1.8; Beta apoptosis: 0.6

Results for Cc1cccc(NC2=C/C(=N/S(=O)(=O)c3cccs3)c3ccccc3C2=O)c1 ?
CSC inhib: 119.1*; PfHsp90 yeast 2: -4.0; Beta apoptosis: 104.7*

How did O=C(COc1ccc(Cl)cc1Cl)N/N=C/c1ccc[nH]1 do in these assays?
CSC inhib: 79.1*; T cruzi repl: -13.2; HIF activator: 1.4; PfHsp90 yeast 2: 14.9; SKKanGAS inh: -1.1; Beta apoptosis: -8.3

How did COc1ccc(/C(C)=N\Nc2nc(-c3ccccc3)cc(=O)[nH]2)cc1 do in these assays?
CSC inhib: 4.6; T cruzi repl: 19.2; HIF activator: -0.7; PfHsp90 yeast 2: -18.5; SKKanGAS inh: 7.1; Beta apoptosis: -0.2

What do the screens show for `O=C(COC(=O)c1cc(=O)[nH]c2ccccc12)NCc1ccccc1`?
CSC inhib: 4.0; PfHsp90 yeast 2: -25.4; Beta apoptosis: 7.2

What do the screens show for `c1ccc(-c2cc(-c3ccncc3)nc3ccc4ccccc4c23)cc1`?
CSC inhib: 102.4*; T cruzi repl: 36.3; HIF activator: -0.3; PfHsp90 yeast 2: 62.7; SKKanGAS inh: 100.1*; Beta apoptosis: 0.1

Results for O=C(N/N=C/c1cc(Br)ccc1O)c1ccncc1 ?
CSC inhib: 3.5; T cruzi repl: 20.6; HIF activator: 34.0*; PfHsp90 yeast 2: 14.6; SKKanGAS inh: 104.1*; Beta apoptosis: 52.9

Results for O=C(N/N=C(\c1ccccc1)c1cccnc1)c1cc(O)ccc1O ?
CSC inhib: -3.5; T cruzi repl: 65.3*; HIF activator: -0.2; SKKanGAS inh: 1.4; Beta apoptosis: -17.7

How did O=C(CN1C(=O)C2CC=CCC2C1=O)Nc1nc(-c2ccc(F)c(F)c2)cs1 (stereo not drawn) do in these assays?
CSC inhib: 9.5; PfHsp90 yeast 2: -7.4; Beta apoptosis: -2.4

What do the screens show for `COc1ccccc1C1CCN(C(=O)c2ccco2)CC1`?
CSC inhib: -9.0; T cruzi repl: 8.8; HIF activator: -0.5; PfHsp90 yeast 2: 4.8; SKKanGAS inh: -2.2; Beta apoptosis: -1.5

Results for O=C(N/N=C/c1ccc(O)c(O)c1O)/C(=C/c1ccc([N+](=O)[O-])cc1)NC(=O)c1ccccc1 ?
CSC inhib: 34.8; T cruzi repl: 33.7; HIF activator: 10.4*; PfHsp90 yeast 2: -10.0; SKKanGAS inh: inconclusive; Beta apoptosis: 4.0
